Reference: ChEMBL document CHEMBL1145430, “Synthesis and simple 18F-labeling of 3-fluoro-5-(2-(2-(fluoromethyl)thiazol-4-yl)ethynyl)benzonitrile as a high affinity radioligand for imaging monkey brain metabotropic glutamate subtype-5 receptors with positron emission tomography” (J Med Chem, 2007)
Values belong to the molecule of their own block, whether it stands above or below them.

Tests used:
[1] = biological target: Muscarinic acetylcholine receptor M2 (Homo sapiens, UniProt P08172); assay: Displacement of [3H]QNB from muscarinic M2 receptor
Sequence of Muscarinic acetylcholine receptor M2 (P08172 whole entry): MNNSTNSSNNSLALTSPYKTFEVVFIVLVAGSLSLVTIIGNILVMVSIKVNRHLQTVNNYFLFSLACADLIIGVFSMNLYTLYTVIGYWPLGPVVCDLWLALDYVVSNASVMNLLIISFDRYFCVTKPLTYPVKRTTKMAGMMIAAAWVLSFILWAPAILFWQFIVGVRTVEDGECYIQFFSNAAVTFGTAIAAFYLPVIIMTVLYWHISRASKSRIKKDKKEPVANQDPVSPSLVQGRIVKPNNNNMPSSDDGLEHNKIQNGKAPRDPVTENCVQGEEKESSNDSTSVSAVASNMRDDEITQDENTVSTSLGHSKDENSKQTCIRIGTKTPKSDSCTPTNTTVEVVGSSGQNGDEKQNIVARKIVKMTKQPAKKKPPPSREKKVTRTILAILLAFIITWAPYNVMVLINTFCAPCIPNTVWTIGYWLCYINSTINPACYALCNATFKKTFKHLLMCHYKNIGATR

[2] = biological target: Muscarinic acetylcholine receptor M1 (Homo sapiens, UniProt P11229); assay: Displacement of [3H]QNB from muscarinic M1 receptor
[3] = biological target: 5-hydroxytryptamine receptor 7 (Homo sapiens, UniProt P34969); assay: Displacement of [3H]LSD from 5HT7 receptor
Sequence of 5-hydroxytryptamine receptor 7 (P34969 whole entry): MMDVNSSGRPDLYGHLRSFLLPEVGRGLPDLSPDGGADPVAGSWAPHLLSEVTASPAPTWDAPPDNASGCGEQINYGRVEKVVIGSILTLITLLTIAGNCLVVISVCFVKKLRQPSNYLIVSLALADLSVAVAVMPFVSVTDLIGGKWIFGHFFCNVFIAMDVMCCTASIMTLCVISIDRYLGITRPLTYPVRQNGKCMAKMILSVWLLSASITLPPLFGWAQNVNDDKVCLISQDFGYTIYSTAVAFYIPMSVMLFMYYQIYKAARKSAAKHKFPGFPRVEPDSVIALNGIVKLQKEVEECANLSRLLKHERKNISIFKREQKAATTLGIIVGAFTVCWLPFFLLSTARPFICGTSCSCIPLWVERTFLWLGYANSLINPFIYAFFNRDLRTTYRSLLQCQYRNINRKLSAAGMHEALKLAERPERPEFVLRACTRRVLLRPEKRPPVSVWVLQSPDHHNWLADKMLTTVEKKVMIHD

[4] = biological target: Beta-1 adrenergic receptor (Homo sapiens, UniProt P08588); assay: Displacement of [125I]pindolol from adrenergic beta-1 receptor
[5] = biological target: Metabotropic glutamate receptor 6 (Homo sapiens, UniProt O15303); assay: Binding affinity at mGluR6
Sequence of Metabotropic glutamate receptor 6 (O15303 whole entry): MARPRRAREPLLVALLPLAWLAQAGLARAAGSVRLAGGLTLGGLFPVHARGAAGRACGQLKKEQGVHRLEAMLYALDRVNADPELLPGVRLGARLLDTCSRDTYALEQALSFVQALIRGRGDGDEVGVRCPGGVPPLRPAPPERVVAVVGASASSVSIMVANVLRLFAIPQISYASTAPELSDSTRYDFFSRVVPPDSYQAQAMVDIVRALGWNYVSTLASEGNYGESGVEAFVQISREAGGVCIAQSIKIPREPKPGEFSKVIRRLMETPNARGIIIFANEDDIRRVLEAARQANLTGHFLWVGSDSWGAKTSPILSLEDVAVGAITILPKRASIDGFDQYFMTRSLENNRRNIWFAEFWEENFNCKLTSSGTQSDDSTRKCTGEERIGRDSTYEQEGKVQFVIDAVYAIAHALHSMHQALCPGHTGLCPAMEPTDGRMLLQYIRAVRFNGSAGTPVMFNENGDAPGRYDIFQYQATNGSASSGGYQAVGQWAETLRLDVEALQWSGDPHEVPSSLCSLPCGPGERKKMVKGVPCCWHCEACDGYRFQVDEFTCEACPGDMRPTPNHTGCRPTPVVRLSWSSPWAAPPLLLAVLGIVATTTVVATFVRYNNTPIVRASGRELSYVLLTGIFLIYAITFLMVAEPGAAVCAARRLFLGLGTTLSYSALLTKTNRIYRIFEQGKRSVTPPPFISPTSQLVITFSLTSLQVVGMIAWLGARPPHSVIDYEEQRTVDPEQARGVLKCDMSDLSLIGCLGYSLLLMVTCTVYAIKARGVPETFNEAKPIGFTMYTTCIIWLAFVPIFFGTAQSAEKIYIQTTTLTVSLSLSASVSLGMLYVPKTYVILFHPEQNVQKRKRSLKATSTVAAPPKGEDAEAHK

[6] = biological target: Beta-2 adrenergic receptor (Homo sapiens, UniProt P07550); assay: Displacement of [125I]pindolol from adrenergic beta-2 receptor
Sequence of Beta-2 adrenergic receptor (P07550 whole entry): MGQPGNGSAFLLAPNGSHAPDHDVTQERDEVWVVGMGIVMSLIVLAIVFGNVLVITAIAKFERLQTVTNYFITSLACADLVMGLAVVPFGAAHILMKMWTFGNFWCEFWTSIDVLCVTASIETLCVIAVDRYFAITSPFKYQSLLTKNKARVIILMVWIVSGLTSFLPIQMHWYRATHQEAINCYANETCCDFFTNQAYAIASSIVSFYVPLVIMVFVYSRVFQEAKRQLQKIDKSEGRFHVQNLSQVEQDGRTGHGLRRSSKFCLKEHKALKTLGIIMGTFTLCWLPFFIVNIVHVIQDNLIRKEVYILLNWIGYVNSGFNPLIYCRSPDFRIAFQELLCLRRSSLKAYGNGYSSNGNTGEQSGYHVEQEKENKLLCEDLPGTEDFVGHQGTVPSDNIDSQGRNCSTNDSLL

Mu-type opioid receptor = Mu-type opioid receptor (Homo sapiens, UniProt P35372); assay: Displacement of [3H]diprenorphine from mu opioid receptor
[7] = biological target: Muscarinic acetylcholine receptor M3 (Homo sapiens, UniProt P20309); assay: Displacement of [3H]QNB from muscarinic M3 receptor
D(1A) dopamine receptor = D(1A) dopamine receptor (Homo sapiens, UniProt P21728); assay: Displacement of [3H]SCH-23390 from dopamine D1 receptor
[8] = biological target: Metabotropic glutamate receptor 4 (Homo sapiens, UniProt Q14833); assay: Binding affinity at mGluR4
[9] = biological target: Metabotropic glutamate receptor 2 (Homo sapiens, UniProt Q14416); assay: Binding affinity at mGluR2
[10] = biological target: Sodium-dependent noradrenaline transporter (Homo sapiens, UniProt P23975); assay: Displacement of [3H]nisoxitine from NET
Histamine H1 receptor = Histamine H1 receptor (Homo sapiens, UniProt P35367); assay: Binding affinity to histamine H1 receptor
Histamine H4 receptor = Histamine H4 receptor (Homo sapiens, UniProt Q9H3N8); assay: Binding affinity to histamine H4 receptor
D(3) dopamine receptor = D(3) dopamine receptor (Homo sapiens, UniProt P35462); assay: Displacement of [3H]N-methylspiperone from dopamine D3 receptor
Sequence of D(3) dopamine receptor (P35462 whole entry): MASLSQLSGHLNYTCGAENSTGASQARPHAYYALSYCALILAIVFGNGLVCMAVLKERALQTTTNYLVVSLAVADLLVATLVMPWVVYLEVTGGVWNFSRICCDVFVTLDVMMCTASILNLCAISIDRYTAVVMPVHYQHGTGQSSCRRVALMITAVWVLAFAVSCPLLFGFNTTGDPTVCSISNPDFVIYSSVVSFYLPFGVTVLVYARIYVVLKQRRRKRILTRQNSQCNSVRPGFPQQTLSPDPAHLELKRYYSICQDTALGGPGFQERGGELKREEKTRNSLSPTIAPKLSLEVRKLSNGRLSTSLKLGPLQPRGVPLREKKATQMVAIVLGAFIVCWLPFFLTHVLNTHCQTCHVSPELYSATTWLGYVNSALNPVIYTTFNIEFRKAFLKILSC

[11] = biological target: 5-hydroxytryptamine receptor 1D (Homo sapiens, UniProt P28221); assay: Displacement of [3H]GR-125743 from 5HT1D receptor
[12] = biological target: Metabotropic glutamate receptor 1 (Homo sapiens, UniProt Q13255); assay: Binding affinity at mGluR1
[13] = biological target: Alpha-2A adrenergic receptor (Homo sapiens, UniProt P08913); assay: Displacement of [3H][…] from adrenergic alpha2A receptor
[14] = biological target: Metabotropic glutamate receptor 5 (Rattus norvegicus, UniProt P31424); assay: Displacement of […] from mGluR5 in rat brain membrane; format: cell membranes
Sequence of Metabotropic glutamate receptor 5 (P31424 whole entry): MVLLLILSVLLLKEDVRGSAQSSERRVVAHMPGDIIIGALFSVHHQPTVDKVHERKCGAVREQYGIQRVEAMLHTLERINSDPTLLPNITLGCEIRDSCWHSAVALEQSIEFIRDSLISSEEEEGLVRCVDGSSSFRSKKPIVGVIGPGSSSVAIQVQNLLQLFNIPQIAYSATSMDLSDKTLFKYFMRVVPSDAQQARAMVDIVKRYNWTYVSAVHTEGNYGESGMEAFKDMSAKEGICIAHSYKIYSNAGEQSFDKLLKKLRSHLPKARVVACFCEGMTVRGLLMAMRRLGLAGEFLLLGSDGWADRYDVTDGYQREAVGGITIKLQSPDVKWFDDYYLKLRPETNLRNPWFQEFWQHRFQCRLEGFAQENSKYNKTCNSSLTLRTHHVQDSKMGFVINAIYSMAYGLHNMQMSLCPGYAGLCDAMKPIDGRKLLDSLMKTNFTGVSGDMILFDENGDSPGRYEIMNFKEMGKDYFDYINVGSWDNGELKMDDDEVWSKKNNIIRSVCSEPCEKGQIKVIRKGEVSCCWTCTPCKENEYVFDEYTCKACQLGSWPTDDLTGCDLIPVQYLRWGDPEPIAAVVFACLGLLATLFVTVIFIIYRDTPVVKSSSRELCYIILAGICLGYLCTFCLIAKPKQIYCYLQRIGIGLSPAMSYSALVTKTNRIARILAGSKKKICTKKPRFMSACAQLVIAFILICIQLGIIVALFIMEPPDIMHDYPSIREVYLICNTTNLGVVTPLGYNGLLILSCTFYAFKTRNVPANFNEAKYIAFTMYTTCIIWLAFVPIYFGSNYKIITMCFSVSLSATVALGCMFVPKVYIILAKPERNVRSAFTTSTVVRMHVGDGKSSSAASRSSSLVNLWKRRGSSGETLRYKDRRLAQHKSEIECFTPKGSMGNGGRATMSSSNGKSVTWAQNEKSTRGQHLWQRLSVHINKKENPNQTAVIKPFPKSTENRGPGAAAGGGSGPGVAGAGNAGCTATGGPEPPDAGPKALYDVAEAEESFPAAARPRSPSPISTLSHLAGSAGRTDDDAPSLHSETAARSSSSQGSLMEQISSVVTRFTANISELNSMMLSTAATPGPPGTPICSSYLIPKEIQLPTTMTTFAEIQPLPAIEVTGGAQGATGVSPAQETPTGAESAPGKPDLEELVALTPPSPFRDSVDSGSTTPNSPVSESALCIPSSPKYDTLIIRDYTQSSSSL
How it was run: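 Competition binding against [³H]MPEPy in rat whole-brain membranes (minus cerebellum and brainstem), homogenized in 50 mM Tris-HCl/saline pH 7.5, pelleted at 39 800 g. Membranes 5 mg/800 µL final. Competitor from 10 mM ethanol stock, final 0.01 nM to 1 mM. Incubated 1 h at 22 °C, filtered on PEI-soaked GF/B, washed with cold saline, scintillation counted. Three determinations.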

[15] = biological target: Kappa-type opioid receptor (Homo sapiens, UniProt P41145); assay: Displacement of [3H]bremazocine from kappa opioid receptor
[16] = biological target: Muscarinic acetylcholine receptor M5 (Homo sapiens, UniProt P08912); assay: Displacement of [3H]QNB from muscarinic M5 receptor
[17] = biological target: 5-hydroxytryptamine receptor 2A (Homo sapiens, UniProt P28223); assay: Displacement of [3H]ketanserin from 5HT2A receptor
[18] = biological target: Alpha-1A adrenergic receptor (Homo sapiens, UniProt P35348); assay: Displacement of [3H]prazosin from adrenergic alpha-1A receptor
[19] = biological target: Sodium-dependent serotonin transporter (Homo sapiens, UniProt P31645); assay: Displacement of [3H]citalopram from SERT
D(2) dopamine receptor = D(2) dopamine receptor (Homo sapiens, UniProt P14416); assay: Displacement of [3H]N-methylspiperone from dopamine D2 receptor
[20] = biological target: Alpha-2C adrenergic receptor (Homo sapiens, UniProt P18825); assay: Displacement of [3H][…] from adrenergic alpha-2C receptor
Sequence of Alpha-2C adrenergic receptor (P18825 whole entry): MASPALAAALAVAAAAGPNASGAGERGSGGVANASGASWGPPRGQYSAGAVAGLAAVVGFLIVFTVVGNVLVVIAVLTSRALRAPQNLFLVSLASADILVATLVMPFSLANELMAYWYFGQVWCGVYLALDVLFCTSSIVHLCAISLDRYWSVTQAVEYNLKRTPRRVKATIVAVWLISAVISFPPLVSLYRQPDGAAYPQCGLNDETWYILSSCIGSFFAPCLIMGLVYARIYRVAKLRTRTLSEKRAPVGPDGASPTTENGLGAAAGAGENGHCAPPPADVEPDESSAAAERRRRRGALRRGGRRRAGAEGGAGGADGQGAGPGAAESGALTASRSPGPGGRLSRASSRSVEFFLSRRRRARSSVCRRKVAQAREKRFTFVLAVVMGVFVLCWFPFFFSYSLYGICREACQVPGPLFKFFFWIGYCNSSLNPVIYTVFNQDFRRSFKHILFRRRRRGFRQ

[21] = biological target: 5-hydroxytryptamine receptor 1A (Homo sapiens, UniProt P08908); assay: Displacement of [3H]8-OH-DPAT from 5HT1A receptor
[22] = biological target: Alpha-1B adrenergic receptor (Homo sapiens, UniProt P35368); assay: Displacement of [3H]prazosin from adrenergic alpha-1B receptor
[23] = biological target: 5-hydroxytryptamine receptor 5A (Homo sapiens, UniProt P47898); assay: Displacement of [3H]LSD from 5HT5A receptor
D(1B) dopamine receptor = D(1B) dopamine receptor (Homo sapiens, UniProt P21918); assay: Displacement of radiolabeled SKF-38393 from dopamine D5 receptor
[24] = biological target: Alpha-2B adrenergic receptor (Homo sapiens, UniProt P18089); assay: Displacement of [3H][…] from adrenergic alpha-2B receptor
Histamine H2 receptor = Histamine H2 receptor (Homo sapiens, UniProt P25021); assay: Binding affinity to from histamine H2 receptor
[25] = biological target: Muscarinic acetylcholine receptor M4 (Homo sapiens, UniProt P08173); assay: Displacement of [3H]QNB from muscarinic M4 receptor
[26] = biological target: 5-hydroxytryptamine receptor 2C (Homo sapiens, UniProt P28335); assay: Displacement of [3H]mesulergine from 5HT2C receptor
[27] = biological target: Sodium-dependent dopamine transporter (Homo sapiens, UniProt Q01959); assay: Displacement of [3H]WIN-35428 from DAT
[28] = biological target: Delta-type opioid receptor (Homo sapiens, UniProt P41143); assay: Displacement of [3H]DADLE from delta opioid receptor
[29] = biological target: 5-hydroxytryptamine receptor 1E (Homo sapiens, UniProt P28566); assay: Displacement of [3H]5-HT from 5HT1E receptor
[30] = biological target: Sigma non-opioid intracellular receptor 1 (Homo sapiens, UniProt Q99720); assay: Binding affinity to sigma1 receptor
Sequence of Sigma non-opioid intracellular receptor 1 (Q99720 whole entry): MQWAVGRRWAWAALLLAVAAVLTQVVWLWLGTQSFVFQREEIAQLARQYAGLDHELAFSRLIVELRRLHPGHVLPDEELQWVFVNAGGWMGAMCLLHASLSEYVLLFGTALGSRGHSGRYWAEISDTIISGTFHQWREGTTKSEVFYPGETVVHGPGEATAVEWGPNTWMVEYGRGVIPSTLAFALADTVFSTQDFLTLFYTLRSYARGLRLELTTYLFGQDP

[31] = biological target: 5-hydroxytryptamine receptor 2B (Homo sapiens, UniProt P41595); assay: Displacement of [3H]LSD from 5HT2B receptor
[32] = Lipophilicity, log D of the compound; format: physicochemical; conditions: octanol/water
How it was run: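 Partition of the [18F]-labeled radioligand between n-octanol and sodium phosphate buffer (0.15 M, pH 7.4) was measured, following a general method described earlier.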

Histamine H3 receptor = Histamine H3 receptor (Homo sapiens, UniProt Q9Y5N1); assay: Binding affinity to histamine H3 receptor
Sequence of Histamine H3 receptor (Q9Y5N1 whole entry): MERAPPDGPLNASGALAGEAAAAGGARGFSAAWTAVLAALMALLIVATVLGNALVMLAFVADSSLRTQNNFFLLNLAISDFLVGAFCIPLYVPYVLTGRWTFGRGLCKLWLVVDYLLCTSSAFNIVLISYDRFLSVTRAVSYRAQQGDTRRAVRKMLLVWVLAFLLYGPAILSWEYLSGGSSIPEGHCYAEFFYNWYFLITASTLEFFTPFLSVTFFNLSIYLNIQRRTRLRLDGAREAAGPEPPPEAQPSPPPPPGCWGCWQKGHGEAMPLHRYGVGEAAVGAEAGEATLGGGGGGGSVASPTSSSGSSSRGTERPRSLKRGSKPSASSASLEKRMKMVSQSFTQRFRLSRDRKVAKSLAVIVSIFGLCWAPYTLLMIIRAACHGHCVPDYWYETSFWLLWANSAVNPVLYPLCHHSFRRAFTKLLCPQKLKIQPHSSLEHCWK

[33] = biological target: Serotonin 3 (5-HT3) receptor; assay: Displacement of [3H]zacopride from 5HT3 receptor; format: protein-complex assay, Homo sapiens
[34] = biological target: Metabotropic glutamate receptor 8 (Homo sapiens, UniProt O00222); assay: Binding affinity at mGluR8
[35] = biological target: 5-hydroxytryptamine receptor 6 (Homo sapiens, UniProt P50406); assay: Displacement of [3H]LSD from 5HT6 receptor
D(4) dopamine receptor = D(4) dopamine receptor (Homo sapiens, UniProt P21917); assay: Displacement of [3H]N-methylspiperone from dopamine D4 receptor
[36] = Displacement of [3H]MK-801 from NMDA receptor; design: species or system Homo sapiens
[37] = biological target: 5-hydroxytryptamine receptor 1B (Homo sapiens, UniProt P28222); assay: Displacement of [3H]GR-125743 from 5HT1B receptor

Ki [1]: > 10 µM
Ki [2]: > 10 µM
Ki [3]: > 10 µM
Ki [4]: > 10 µM
Ki [5]: > 10 µM
Ki [6]: > 10 µM
Ki (Mu-type opioid receptor): > 10 µM
Ki [7]: > 10 µM
Ki (D(1A) dopamine receptor): > 10 µM
Ki [8]: > 10 µM
Ki [9]: > 10 µM
Ki [10]: > 10 µM
Ki (Histamine H1 receptor): > 10 µM
Ki (Histamine H4 receptor): > 10 µM
Ki (D(3) dopamine receptor): > 10 µM
Ki [11]: > 10 µM
Ki [12]: > 10 µM
Ki [13]: > 10 µM
IC50 [14]: 36 pM
Ki [15]: > 10 µM
Ki [16]: > 10 µM
Ki [17]: > 10 µM
Ki [18]: > 10 µM
Ki [19]: > 10 µM
Ki (D(2) dopamine receptor): > 10 µM
Ki [20]: > 10 µM
Ki [21]: > 10 µM
Ki [22]: > 10 µM
Ki [23]: > 10 µM
Ki (D(1B) dopamine receptor): > 10 µM
Ki [24]: > 10 µM
Ki (Histamine H2 receptor): > 10 µM
Ki [25]: > 10 µM
Ki [26]: > 10 µM
Ki [27]: > 10 µM
Ki [28]: > 10 µM
Ki [29]: > 10 µM
Ki [30]: > 10 µM
Ki [31]: > 10 µM
logD [32]: 2.18
Ki (Histamine H3 receptor): > 10 µM
Ki [33]: > 10 µM
Ki [34]: > 10 µM
Ki [35]: > 10 µM
Ki (D(4) dopamine receptor): > 10 µM
Ki [36]: > 10 µM
Ki [37]: > 10 µM
SMILES: N#Cc1cc(F)cc(C#Cc2csc(CF)n2)c1

IC50 [14]: 480 pM
SMILES: FCc1nc(C#Cc2cccc(F)c2)cs1

IC50 [14]: 520 pM
SMILES: COc1cccc(C#Cc2csc(CF)n2)c1
